Legend:
Env(wt) = experiment: Bind&Bite reaction with Env; design: species or system HIV-1; conditions: DMEM with 10% FCS
Method in brief: (§1)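 Env trimers (wild-type or C-terminal G4S-PepK fusion) were expressed in FreeStyle 293-F cells and lectin-purified. Biotinylated PepE was either activated in situ (7.1 μM with 71 μM EDC and 177.5 μM NHS, 30 min RT) or used as pre-activated, HPLC-purified NHS ester. It was added 1:10 to Env at 71 nM final in DMEM/10% FCS, giving final peptide 710, 71, 7.1 or 0.71 nM. Mixtures were incubated 30 min RT, run on reducing 10% SDS-PAGE, and blotted. Blots were probed with streptavidin-HRP or goat anti-gp120/anti-goat HRP, with ECL detection.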

Env-PepK = experiment: Bind&Bite reaction with Env-PepK in DMEM/10% FCS, SDS-PAGE and Western Blot; design: species or system HIV-1; conditions: Env-PepK 71 nM in DMEM with 10% FCS; 30 min RT; streptavidin-HRP blot
Method in brief: as §1

Bio-PepK-StA [1] = type: binding; conditions: C-terminal truncation of Fluo-PepE, Fig. 3A
Method in brief: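 Fluorescein-labelled PepE variants truncated at the C-terminus (50 nM in water) were mixed 1:1 with serial dilutions of biotin-PepK/streptavidin complex starting at 20 μM. No activation was used. Fluorescence polarization was measured after 30 min (485 nm excitation, 535 nm emission). The read-out was the Δpolarization relative to samples without biotinylated peptide/streptavidin.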

Bio-PepK-StA [2] = experiment: Flupol binding assay after Bind&Bite reaction; conditions: covalently stabilized by Bind&Bite, Fig. 3B
Method in brief: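 Equal volumes were mixed with serially diluted biotin-PepK/streptavidin complex starting at 20 μM. Fluorescence polarization was read after 30 min (ex 485/em 535 nm). The read-out was Δpolarization versus samples without biotinylated peptide/streptavidin.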

Substance	affinity of the non-covalent interaction with full-length PepK (Bio-PepK-StA [1])	further results
Ac-EIAALEREIAALEREIAALER-Aoa-Aoa-Lys(Bio)-NH2 [PepE-Bio]	–	off-target reaction with other components of the medium, in situ activated (Env(wt); in situ activated (EDC/NHS), Fig. 4C): considerable off-target reaction; off-target reactions, pre-activated, purified (Env(wt); pre-activated, purified PepE-Bio, Fig. 4D): largely eliminated; reaction with the PepK tag of Env-PepK (Env-PepK): selective reaction
Fluo-Aoa-EIAALEREIAALER-NH2 [PepE(-7C)]	complete loss of binding	concentrations at which the peptide binds to full-length PepK (Bio-PepK-StA [2]): submicromolar
Fluo-Aoa-EIAALEREIAALERE-NH2 [PepE(-6C)]	complete loss of binding	–
Fluo-Aoa-EIAALEREIAALEREIAAL-NH2 [PepE(-2C)]	very similar to full-length PepE	–
Fluo-Aoa-EIAALEREIAALEREIAALE-NH2 [PepE(-1C)]	very similar to full-length PepE	–

— PMC10549240 (RSC Chemical Biology, 2023)
